The results in this text go back to ChEMBL document CHEMBL1131454 (J Med Chem, 1998).

SMILES strings stand for the structures.

The target in test [1] is T1, Mineralocorticoid receptor (Homo sapiens, UniProt P08235).
T1 sequence (P08235 whole entry): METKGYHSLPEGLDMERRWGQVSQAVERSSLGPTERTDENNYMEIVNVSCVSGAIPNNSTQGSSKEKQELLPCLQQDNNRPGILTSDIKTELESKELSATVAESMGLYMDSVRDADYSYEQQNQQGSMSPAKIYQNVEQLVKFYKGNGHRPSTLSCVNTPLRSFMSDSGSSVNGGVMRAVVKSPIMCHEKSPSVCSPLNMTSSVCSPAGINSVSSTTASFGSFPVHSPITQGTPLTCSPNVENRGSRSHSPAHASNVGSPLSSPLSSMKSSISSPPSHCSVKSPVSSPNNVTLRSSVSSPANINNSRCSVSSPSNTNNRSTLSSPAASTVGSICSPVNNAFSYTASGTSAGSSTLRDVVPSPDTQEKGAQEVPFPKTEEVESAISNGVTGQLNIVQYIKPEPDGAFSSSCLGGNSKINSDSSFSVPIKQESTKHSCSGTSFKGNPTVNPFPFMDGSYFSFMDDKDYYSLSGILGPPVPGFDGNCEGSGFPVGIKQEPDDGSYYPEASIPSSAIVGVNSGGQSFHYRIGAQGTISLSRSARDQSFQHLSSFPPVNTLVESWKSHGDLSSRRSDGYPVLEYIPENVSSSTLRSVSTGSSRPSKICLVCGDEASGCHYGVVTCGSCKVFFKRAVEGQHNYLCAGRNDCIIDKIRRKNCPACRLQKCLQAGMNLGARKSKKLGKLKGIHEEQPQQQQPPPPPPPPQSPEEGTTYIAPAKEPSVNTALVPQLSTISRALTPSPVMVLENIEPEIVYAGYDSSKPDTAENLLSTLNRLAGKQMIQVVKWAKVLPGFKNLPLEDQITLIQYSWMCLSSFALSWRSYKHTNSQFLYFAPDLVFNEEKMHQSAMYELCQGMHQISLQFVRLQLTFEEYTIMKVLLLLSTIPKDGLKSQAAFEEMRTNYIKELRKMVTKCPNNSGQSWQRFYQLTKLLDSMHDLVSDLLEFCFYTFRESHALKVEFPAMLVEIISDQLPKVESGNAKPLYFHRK
Briefly: Antagonistic activity was determined in Human mineralocorticoid receptor(hMR) of CV-1 cells in cotransfection assay. In kind it is functional, cell-based.

Test [2] concerns the target T2, Progesterone receptor (Homo sapiens) (UniProt P06401).
T2 sequence (whole entry): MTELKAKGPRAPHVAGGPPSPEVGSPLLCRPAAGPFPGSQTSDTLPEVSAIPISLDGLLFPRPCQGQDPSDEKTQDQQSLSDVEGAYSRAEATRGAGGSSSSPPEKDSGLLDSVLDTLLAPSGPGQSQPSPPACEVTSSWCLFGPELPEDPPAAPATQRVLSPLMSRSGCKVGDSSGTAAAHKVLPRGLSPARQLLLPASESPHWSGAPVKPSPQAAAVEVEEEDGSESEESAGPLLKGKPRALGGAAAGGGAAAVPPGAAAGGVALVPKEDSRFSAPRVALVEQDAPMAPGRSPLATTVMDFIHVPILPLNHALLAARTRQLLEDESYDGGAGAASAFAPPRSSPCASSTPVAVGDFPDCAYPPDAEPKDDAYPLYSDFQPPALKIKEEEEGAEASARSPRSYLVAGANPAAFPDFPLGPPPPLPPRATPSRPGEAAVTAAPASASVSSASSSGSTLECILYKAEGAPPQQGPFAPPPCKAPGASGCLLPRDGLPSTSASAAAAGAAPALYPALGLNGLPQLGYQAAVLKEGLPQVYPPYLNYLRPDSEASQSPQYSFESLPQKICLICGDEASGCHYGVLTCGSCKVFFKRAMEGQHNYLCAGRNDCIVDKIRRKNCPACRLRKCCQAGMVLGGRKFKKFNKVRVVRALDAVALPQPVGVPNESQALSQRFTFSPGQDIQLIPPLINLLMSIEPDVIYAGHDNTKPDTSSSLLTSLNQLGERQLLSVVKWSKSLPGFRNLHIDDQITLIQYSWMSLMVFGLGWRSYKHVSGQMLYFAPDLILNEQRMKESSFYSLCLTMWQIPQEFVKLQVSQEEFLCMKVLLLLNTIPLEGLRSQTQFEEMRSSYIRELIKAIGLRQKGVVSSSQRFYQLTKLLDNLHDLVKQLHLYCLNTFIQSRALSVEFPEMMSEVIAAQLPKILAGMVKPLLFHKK
In words: Agonist efficacy for human progesterone receptor (hPR) was compared to that of progesterone (100%). In kind it is functional. An outline of the steps:
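Cotransfection assay in CV-1 cells transiently transfected by calcium phosphate coprecipitation with hPR plasmid, MTV-LUC reporter, pRS-β-Gal and filler DNA. Full dose–response curves from 10^-12 to 10^-5 M were run. […] Values are the mean of at least three experiments with triplicate determinations, or of two experiments, or a single experiment.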

In turn, `CC1=CC(C)(C)Nc2ccc3c(c21)C(c1ccc(C)c(F)c1)Oc1ccccc1-3` (stereo not drawn) yielded a half-maximal inhibitory concentration (IC50) in test [1] of 1000 nM. For the same compound, in test [2], the Efficacy amounted to 83%.
`CC1=CC(C)(C)Nc2ccc3c(c21)C(c1cc(C)cc(Br)c1)Oc1ccccc1-3` (stereo not drawn): the 50% inhibitory concentration (IC50) in test [1] was > 10000 nM. For the same compound, the Efficacy in test [2] worked out at 65%.
For `CC1=CC(C)(C)Nc2ccc3c(c21)C(c1cccc(Cl)c1)Oc1ccccc1-3` (stereo not drawn), in that order: 748 nM and 76%.
Consider `CC1=CC(C)(C)Nc2ccc3c(c21)C(c1ccc(Cl)c(Cl)c1)Oc1ccccc1-3` (stereo not drawn), for which inhibition in test [1] was half-maximal at 1060 nM (IC50). In test [2], this compound returned an Efficacy of 66%.
As for `CC1=CC(C)(C)Nc2ccc3c(c21)C(c1ccc(Br)cc1)Oc1ccccc1-3` (stereo not drawn), the half-inhibitory concentration (IC50) in test [1] is 977 nM. Moreover, the Efficacy in test [2] was found to be 59%.
In the case of `CC1=CC(C)(C)Nc2ccc3c(c21)C(c1ccc(C)cc1)Oc1ccccc1-3` (stereo not drawn), the IC50 in test [1] is 1590 nM. In test [2], this compound showed an Efficacy of 59%.
As to `CC1=CC(C)(C)Nc2ccc3c(c21)C(c1cc(Cl)cc(Cl)c1)Oc1ccccc1-3` (stereo not drawn), the 50% inhibitory concentration (IC50) in test [1] was > 10000 nM. Besides, the Efficacy in test [2] came to 57%.
`CC1=CC(C)(C)Nc2ccc3c(c21)C(c1cccc(C(F)(F)F)c1)Oc1ccccc1-3` (stereo not drawn) had an IC50 in test [1] of 2220 nM. Moreover, in test [2], the Efficacy amounted to 96%.
In the case of `CC1=CC(C)(C)Nc2ccc3c(c21)C(c1ccc(Cl)c(F)c1)Oc1ccccc1-3` (stereo not drawn), inhibition in test [1] was half-maximal at 1360 nM (IC50). In test [2], this compound registered an Efficacy of 59%.
Regarding `CC1=CC(C)(C)Nc2ccc3c(c21)C(c1cccc(Br)c1)Oc1ccccc1-3` (stereo not drawn), the IC50 in test [1] came to 1070 nM. Moreover, the Efficacy in test [2] came to 77%.
Take `CC1=CC(C)(C)Nc2ccc3c(c21)C(c1ccc(Cl)cc1)Oc1ccccc1-3` (stereo not drawn): the half-inhibitory concentration (IC50) in test [1] came to 1520 nM.
Take `CC1=CC(C)(C)Nc2ccc3c(c21)C(c1ccc(Cl)c(C)c1)Oc1ccccc1-3` (stereo not drawn): the IC50 in test [1] was 2030 nM. This compound also displayed an Efficacy in test [2] of 68%.
